Screens: PubChem BioAssay, Broad Institute
E-selectin induc: induces E-selectin expression in human endothelial cells | P16581 | 260,000 tested, 0.37% active | AID 686992 | HUVEC E-selectin immunofluorescence imaging; normalized: neutral wells 0, TNF-alpha wells 100 | activation, % at 7.58 µM;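 active = mean E-selectin-positive cell signal at least 10% of the positive control, reached in at least 60% of replicates, without over 20% cell loss; inconclusive = no rule given, readout overlaps actives, possibly toxicity-flagged; inactive = the rest, including those meeting only one limit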
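Assay system: HUVEC primary endothelial cells. Input: 3,000 HUVEC seeded per well. Doses: one compound dose added by pin transfer. Read-out basis: % PE-positive cells. Benchmarks: TNF-alpha high, DMSO low. Detection: immunofluorescence imaging. Buffer or medium: EGM-2, gelatin.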
SIRT5 block: sirtuin-5 (human) deacylase inhibition | Q9NXA8 | Purified SirT5, succinyl-peptide AMC, trypsin-coupled fluorescence | inhibition, % at 15 µM | 330,000 tested, 1.1% active; in the data active = inhibition above about 15%; inconclusive = no clear call, values can overlap the other calls
Target sequence (Q9NXA8 whole entry, looked up): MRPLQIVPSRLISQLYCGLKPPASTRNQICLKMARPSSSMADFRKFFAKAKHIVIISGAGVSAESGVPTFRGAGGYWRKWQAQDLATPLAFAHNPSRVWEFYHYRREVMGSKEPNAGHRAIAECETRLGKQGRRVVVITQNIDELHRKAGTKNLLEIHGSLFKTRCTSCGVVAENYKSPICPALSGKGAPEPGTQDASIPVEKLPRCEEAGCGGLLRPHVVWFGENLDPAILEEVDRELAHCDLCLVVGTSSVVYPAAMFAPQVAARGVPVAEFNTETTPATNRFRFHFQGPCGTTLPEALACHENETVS
DENV2 CPE: inhibitors of DENV2 cytopathic effect. DENV2-infected cells, cytopathic effect rescue, plate reader. CPE inhibition, % at 9.99 µM. 350,000 tested, 1.7% active; in the data active = CPE inhibition above about 20%, passing the limit was not always enough; inconclusive = no clear call, values can overlap the other calls; tested in BHK-21 cells;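 note: 0% = median of neutral control wells and 100% = median of positive control wells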
* marks the source's active call; other numbers are inactive results. In the library only some 2.8% were active in any assay of this set; here they are far more common.

Screening Cc1ccc(S(=O)(=O)Nc2ccc3c(c2)C(=O)N([C@@H](C)CO)C[C@H](C)[C@H](CN(C)Cc2ccc(C(=O)O)cc2)OCCCC[C@H](C)O3)cc1 returned SIRT5 block -1 and DENV2 CPE -3.
Screening CCCNC(=O)N1CC(=O)N2[C@@H](CO)[C@H](c3ccc(-c4ccc(F)cc4)cc3)[C@@H]2C1 returned E-selectin induc 0, SIRT5 block 1 and DENV2 CPE 11.
`C[C@H](CO)N1C[C@H](C)[C@H](CN(C)C(=O)Nc2ccc(F)cc2)OCCCC[C@H](C)Oc2ccc(NC(=O)Nc3ccccc3)cc2C1=O` gave E-selectin induc 0, SIRT5 block 13 and DENV2 CPE -3.
Screening Cc1ccc(OCCNCc2ccccc2)c(C)c1 returned E-selectin induc 0, SIRT5 block 0 and DENV2 CPE 13.
`CC(C)NC(=O)N1CC2(C1)[C@@H](c1ccccc1)[C@H](CO)N2C(=O)C1CC1` gave E-selectin induc 0, SIRT5 block -14 and DENV2 CPE 18.
Screening C[C@H](CO)N1C[C@H](C)[C@@H](CN(C)C(=O)Nc2ccc3c(c2)OCO3)Oc2ccc(NC(=O)C3CC3)cc2CC1=O returned E-selectin induc 1, SIRT5 block -2 and DENV2 CPE 54*.
For COC(=O)CNC(=O)C1Nc2ccccc2C2C=CCC12 (centres undefined) the results were DENV2 CPE 15.
For C[C@@H]1CN([C@@H](C)CO)C(=O)c2cc(NS(C)(=O)=O)ccc2O[C@@H](C)CCCCO[C@H]1CN(C)C(=O)c1ccncc1 the results were E-selectin induc 0, SIRT5 block 1 and DENV2 CPE 69*.
`CO[C@@H]1CN(C)C(=O)c2cc(NS(=O)(=O)c3ccc(Oc4ccccc4)cc3)ccc2OC[C@H](C)NC[C@H]1C` gave E-selectin induc 0, SIRT5 block 1 and DENV2 CPE -7.
`FC(F)(F)c1nc2ccccc2n1CCNc1nc(CN2CCCCC2)cs1` gave E-selectin induc 0, SIRT5 block -3 and DENV2 CPE 30*.
CCNC(=O)C[C@H]1CC[C@H]2[C@@H](COc3ccc(NS(=O)(=O)c4ccccc4C)cc3C(=O)N2C)O1 was read as E-selectin induc 0, SIRT5 block 18* and DENV2 CPE 18.
Screening C[C@@H]1CN([C@H](C)CO)C(=O)CCCn2cc(nn2)CO[C@H]1CN(C)Cc1ccncc1 returned E-selectin induc 0.
Screening C/C=C/c1ccccc1[C@@H]1[C@@H](C#N)N(C(C)=O)[C@H]1CO returned E-selectin induc 0, SIRT5 block -4 and DENV2 CPE -2.
For O=C(/C=C/c1ccc(Cl)cc1)NC(=S)Nc1ccccc1C(=O)O the results were SIRT5 block 2 and DENV2 CPE 23*.
`CCOC(=O)[C@H]1[C@H]2COc3ccc(Cl)cc3[C@@H]2N2C(=O)c3ccc(Cl)cc3NC(=O)[C@@]12C` gave E-selectin induc 0, SIRT5 block -4 and DENV2 CPE 52*.
`COc1cccc(-c2ccc([C@@H]3[C@@H](CO)N4CCCCN(CC5CC5)C[C@@H]34)cc2)c1` gave E-selectin induc 0, SIRT5 block -1 and DENV2 CPE 16.
C[C@H](CO)N1C[C@H](C)[C@H](CN(C)S(=O)(=O)c2cccs2)Oc2ccc(NS(=O)(=O)c3ccc(F)cc3)cc2C1=O was read as E-selectin induc 0, SIRT5 block 1 and DENV2 CPE -7.
For O=C(C1CCOCC1)N1CC2(C1)[C@@H](c1ccccc1)[C@@H](CO)N2CCC(F)(F)F the results were E-selectin induc 0, SIRT5 block 26* and DENV2 CPE -9.
For C[C@@H]1CN([C@@H](C)CO)S(=O)(=O)c2ccc(-c3ccccc3)cc2O[C@@H]1CN(C)C the results were E-selectin induc 0.
For CCc1cc(=O)oc2cc(C)cc(OCC(=O)NC(Cc3c[nH]c4ccc(O)cc34)C(=O)O)c12 (centres undefined) the results were DENV2 CPE 18.
For COc1cccc(-c2ccc3c(c2)[C@@H]2[C@@H](CCN2C(=O)C2CCOCC2)[C@@H](CO)N3)c1 the results were E-selectin induc 1, SIRT5 block 1 and DENV2 CPE 1.
Screening CN(c1ccc(O)cc1)c1nc(O)c(C2=c3ccccc3=NC2=O)s1 returned E-selectin induc 0, SIRT5 block 20* and DENV2 CPE -4.
